Our source for the inhibition and IC50 values is ChEMBL document CHEMBL3352723, “6-(Hetero)Arylpurine nucleotides as inhibitors of the oncogenic target DNPH1: synthesis, structural studies and cytotoxic activities” (Eur J Med Chem, 2014).

A word on the IC50: it is the concentration at which inhibition is half-maximal. High values mean weaker potency, low ones greater potency.

Assay [1] is described as follows: Cytotoxicity against human HL60 cells at 10 uM after 72 hrs by MTT assay. The note with it: HL-60, 72 h, read-out: INH. For orientation: Formazan colour is commonly taken as a measure of viable cells.
Assay [2] can be described thus: Cytotoxicity against human HCT116 cells at 10 uM after 72 hrs by MTT assay. The note with it: HCT-116, 72 h, read-out: INH.
A short description of assay [3]: Cytotoxicity against human HL60 cells after 72 hrs by MTT assay. The note with it: HL-60, 72 h.
Assay [4] is described as follows: Cytotoxicity against human HCT116 cells after 72 hrs by MTT assay. It counts as functional, cell-based. The note with it: HCT-116, 72 h. In short, it runs like this:
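Cells grown in RPMI 1640 with L-glutamine, 10% FCS, penicillin/streptomycin and fungizone at 37 °C under 5% CO2. Seeding was 2000 cells/well for HCT116 and HL60 and 600 for HCT15; compounds added after 24 h in DMSO (1% final). Viable cells read at 490 nm with MTS reagent.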

Assay [5] can be described thus: Cytotoxicity against human HCT15 cells at 10 uM after 72 hrs by MTT assay. Conditions: HCT-15, 72 h, read-out: INH.
A short description of assay [6]: Cytotoxicity against human PC3 cells at 10 uM after 72 hrs by MTT assay. Conditions: PC-3, 72 h, read-out: INH.
For a further assay, the system named is MCF7. The assay is described as follows: Cytotoxicity against human MCF7 cells at 10 uM after 72 hrs by MTT assay. Conditions: MCF7, 72 h, read-out: INH.
A short description of assay [7]: Cytotoxicity against human HCT15 cells after 72 hrs by MTT assay. Conditions: HCT-15, 72 h.
Another assay has as its system PC-3. The note with it: Homo sapiens, 10 uM.
The next assay has as its system HCT-15. The note with it: Homo sapiens, 10 uM.
The test system of another assay is HL-60. Conditions: Homo sapiens, 10 uM.
The test system of a further assay is HCT-116. The note with it: Homo sapiens, 10 uM.

Activity calls are given as the source filed them. No cut-off for these calls is given here. Some results are limits rather than exact numbers.

`O=P(O)(O)OC[C@H]1O[C@@H](n2cnc3c(-c4ccoc4)ncnc32)[C@H](O)[C@@H]1O`: the inhibition at 10 µM (in [1]; in [2]; in assay [5]; in [6]; in the assay with MCF7) was greater than 90% in each case. Besides, the IC50 turned out to be 15.4 µM in [3], 5.5 µM in assay [4] and 1.3 µM in [7].
In the case of `O=P(O)(O)OC[C@H]1O[C@@H](n2cnc3c(-c4cccc(-c5cccc6c5sc5ccccc56)c4)ncnc32)[C@H](O)[C@@H]1O`, the inhibition result in the assay on PC-3, in the assay on HCT-15, with HL-60 and in the assay with HCT-116 was “inactive” each time. In the assay with MCF7, the inhibition at 10 µM was greater than 90%.
`O=P(O)(O)OC[C@H]1O[C@@H](n2cnc3c(-c4ccc(Cl)s4)ncnc32)[C@H](O)[C@@H]1O`: the inhibition at 10 µM (in assay [1]; in assay [2]; in assay [5]; in assay [6]; in the assay with MCF7) was greater than 90% each time. In addition, the IC50 in assay [3] is 6.5 µM; in assay [7], 1 µM.
Regarding `O=P(O)(O)OC[C@H]1O[C@@H](n2cnc3c(-c4ccccc4)ncnc32)[C@H](O)[C@@H]1O`, the inhibition at 10 µM (in assay [1]; in assay [2]; in [5]; in assay [6]; in the assay with MCF7) was greater than 90% in each case. Also, the IC50 came out at 1.7 µM in assay [3], 3.2 µM in assay [4] and 0.7 µM in [7].
For the compound `O=P(O)(O)OC[C@H]1O[C@@H](n2cnc3c(NCc4ccccc4)ncnc32)[C@H](O)[C@@H]1O`, the IC50 in assay [3] was determined as 5 µM; in assay [4] it was 7.7 µM; in [7], 0.8 µM.
On to `O=P(O)(O)OC[C@H]1O[C@@H](n2cnc3c(-c4ccc5cc[nH]c5c4)ncnc32)[C@H](O)[C@@H]1O`, for which the inhibition at 10 µM (in [1]; in [2]; in [5]; in assay [6]; in the assay with MCF7) was greater than 90% throughout. The IC50 in assay [3] was 0.5 µM; in assay [4] it was greater than 80 µM; in assay [7] it was 1.4 µM.
Consider `O=P(O)(O)OC[C@H]1O[C@@H](n2cnc3c(-c4ccc(O)cc4)ncnc32)[C@H](O)[C@@H]1O`, for which the inhibition at 10 µM (in assay [1]; in [2]; in [5]; in assay [6]; in the assay with MCF7) was greater than 90% throughout. The IC50 worked out at 0.5 µM in [3], 4.1 µM in assay [4] and 0.3 µM in assay [7].
Take `O=P(O)(O)OC[C@H]1O[C@@H](n2cnc3c(-c4cccc(Br)c4)ncnc32)[C@H](O)[C@@H]1O`: the inhibition at 10 µM (in assay [1]; in assay [2]; in assay [5]; in [6]; in the assay with MCF7) was greater than 90% each time. Moreover, the 50% inhibitory concentration (IC50) in assay [3] came to 3.9 µM; in assay [7], 0.6 µM.
As to `O=C(O)c1ccc(-c2cccc(-c3ncnc4c3ncn4[C@@H]3O[C@H](COP(=O)(O)O)[C@@H](O)[C@H]3O)c2)cc1`, the inhibition result with PC-3, in the assay on HCT-15, in the assay on HL-60 and with HCT-116 was “inactive” in each case. Besides, the inhibition at 10 µM in the assay on MCF7 was greater than 90%.
